# From PubChem BioAssay
# In the library only some 1.1% were active in any assay of this set; here they are far more common.
# CAL PDZ FP-1: inhibitors of human CAL PDZ peptide binding | purified CAL PDZ, TMR-peptide fluorescence polarization, 1 h | inhibition, % at 20 µM | 0.02% of 330,000 active | AID 504414;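 active means highest replicate inhibition of at least 40%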
#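 Material: tagged CAL PDZ domain; buffer or medium: 25 mM sodium phosphate pH 7.4, 150 mM NaCl, TCEP, IgG, Thesit; compound dosing: single point, 20 µM; schedule: 1 h incubation at room temperature before polarization reading; measured by: FP readout, S and P plane fluorescence; read-out basis: percent inhibition from loss of millipolarization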
# CAL PDZ FP-2: inhibitors of human CAL PDZ peptide binding; Q9HD26; purified CAL PDZ, TMR-peptide fluorescence polarization, 1 h; inhibition, % at 24.9 µM; 0.92% of 300,000 active; AID 602252;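 active means mean inhibition of at least 30% with at least half of replicates also reaching 30%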
# Rin1-Abl PPI inh: human Rin1-Abl interaction inhibition; inhibition, % at 7.35 µM; TR-FRET Rin1/Abl binding, biochemical; 0.4% of 360,000 active; AID 588664; in the data active means inhibition above about 5%, passing the limit was not always enough
# ERAP1 HTS inh: inhibitors of human ERAP1 aminopeptidase | Q9NZ08 | recombinant ERAP1, Leu-AMC fluorescence, 60 min | inhibition, % at 10.7 µM | 0.15% of 340,000 active | AID 652197;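 active means mean replicate inhibition of at least 30%, or all replicates individually reaching that 30% level; inactive means mean below 30% and not every replicate reaching it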
# Target sequence (Q9NZ08 whole entry, looked up): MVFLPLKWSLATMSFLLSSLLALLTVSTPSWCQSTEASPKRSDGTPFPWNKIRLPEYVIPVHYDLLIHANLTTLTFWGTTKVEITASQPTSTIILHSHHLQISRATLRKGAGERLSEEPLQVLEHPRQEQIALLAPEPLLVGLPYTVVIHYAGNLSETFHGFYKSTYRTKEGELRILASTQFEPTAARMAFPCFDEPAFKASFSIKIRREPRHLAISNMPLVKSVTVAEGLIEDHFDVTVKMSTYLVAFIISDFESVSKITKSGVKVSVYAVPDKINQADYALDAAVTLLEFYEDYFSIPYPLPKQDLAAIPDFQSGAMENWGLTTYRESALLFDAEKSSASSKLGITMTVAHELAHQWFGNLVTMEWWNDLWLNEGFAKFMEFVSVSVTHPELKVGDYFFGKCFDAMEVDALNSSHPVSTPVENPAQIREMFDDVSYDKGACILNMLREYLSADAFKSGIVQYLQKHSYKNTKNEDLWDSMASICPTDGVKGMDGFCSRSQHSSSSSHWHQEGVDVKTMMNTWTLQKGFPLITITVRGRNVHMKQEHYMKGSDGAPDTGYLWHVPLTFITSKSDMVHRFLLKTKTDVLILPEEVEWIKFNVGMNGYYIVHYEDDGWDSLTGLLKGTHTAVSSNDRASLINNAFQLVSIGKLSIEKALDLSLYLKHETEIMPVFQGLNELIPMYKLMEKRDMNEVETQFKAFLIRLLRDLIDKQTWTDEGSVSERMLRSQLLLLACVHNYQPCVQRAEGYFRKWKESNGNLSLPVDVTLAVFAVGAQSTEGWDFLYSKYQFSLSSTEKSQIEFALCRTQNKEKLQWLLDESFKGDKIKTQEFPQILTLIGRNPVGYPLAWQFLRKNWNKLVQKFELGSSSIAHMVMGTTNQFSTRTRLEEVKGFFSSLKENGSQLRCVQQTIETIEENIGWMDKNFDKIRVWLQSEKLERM
# ERp5 inh: ERp5 (human) disulfide isomerase inhibition. Q15084. ERp5 insulin aggregation, absorbance 650 nm, 90 min. inhibition, % at 9.99 µM. 0.05% of 350,000 active;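 active means mean replicate inhibition above about 25%, with every replicate also reaching it, limit read from the data, passing the limit was not always enough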
# PDI turbidity: blocks human protein disulfide isomerase activity; P07237; PDI insulin aggregation turbidity, A650, 90 min; inhibition, % at 10 µM; 0.052% of 350,000 active; AID 588391;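 active means mean inhibition across replicates of 30% or more, whatever share of single replicates reach that level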
# Numbers stand for hits; 0 = inactive; - = no result shown; + = active, no number.
SMILES,CAL PDZ FP-1,CAL PDZ FP-2,Rin1-Abl PPI inh,ERAP1 HTS inh,ERp5 inh,PDI turbidity
C[C@H](O)C#Cc1cnc2c(c1)C(=O)N([C@@H](C)CO)C[C@@H](C)[C@@H](CN(C)C(=O)CN(C)C)O2,-,-,-,0,0,-
Cc1cc(C)c(C#N)c(Nc2cccc(C)c2C)n1,0,83,0,0,0,0
Cc1nn(C)c(C)c1C(C)NC(=O)c1cc(COc2ccc(F)c(F)c2)on1 (centres undefined),0,40.2,0,0,0,0
C[C@H]1CCCCO[C@@H](CN(C)C(=O)c2ccncc2)[C@@H](C)CN([C@@H](C)CO)C(=O)c2cc(NC(=O)c3ccccc3)ccc2O1,-,-,-,0,0,-
Nc1nnc(N)c2ccccc12,0,57,0,0,0,0
COc1cc(NC(=S)Nc2ccccn2)cc(OC)c1,0,43.5,0,-,-,0
COc1ccc(S(=O)(=O)N(C)C[C@H]2OCCCC[C@H](C)Oc3ccc(NC(=O)Nc4c(C)noc4C)cc3C(=O)N([C@H](C)CO)C[C@@H]2C)cc1,-,-,-,0,0,-
Cc1ccc(OCCCCn2ccnc2C)c(C)c1,0,79.0,0,0,0,0
Cc1noc(C)c1NC(=O)Nc1ccc2c(c1)C(=O)N([C@@H](C)CO)C[C@H](C)[C@@H](CN(C)C(=O)CCCN(C)C)OCCCC[C@@H](C)O2,-,-,-,0,0,-
CN1CCN(c2ccccc2NC(=O)c2ccc(N3CCCC3)c([N+](=O)[O-])c2)CC1,58,43,0,0,0,0
O=C(NCC1CC1)[C@@H]1[C@@H](CO)[C@@H]2Cn3c(ccc(-c4cccnc4)c3=O)[C@@H]2N1C(=O)NC1CCCC1,-,-,-,0,0,-
O=C(CSc1nnc(CNC(=O)c2cccs2)o1)Nc1ccccc1C(F)(F)F,0,103,0,0,0,0
O=C1CSC(=S)N1/N=C/c1ccc(O)c(O)c1O,0,0,30,-,-,0
COc1ccc(N=C(c2ccccc2)c2c(C)[nH]n(-c3ccccc3)c2=O)c(OC)c1,0,36,0,0,0,0
O=S1(=O)CC(O)C(O)CS1 (centres undefined),-,-,-,65,0,-
C[n+]1cccc(C(=O)NNC(=O)C23CC4CC(CC(C4)C2)C3)c1,0,0,0,109,0,0
Cc1cc(C(=O)OCC(=O)NCCN2C(=O)CSC2=O)ccc1[N+](=O)[O-],0,90,0,0,0,0
CCCC(=O)n1nc(-c2ccc(C)cc2)nc1NCc1ccco1,0,81,0,0,0,0
CCCNC(=O)N1[C@H](CO)[C@H](c2ccccc2)[C@@H]1CNC(=O)C1CCCC1,-,-,-,0,0,-
COc1ccc(C(=O)NCC(=O)OCC(=O)Nc2cc([N+](=O)[O-])ccc2F)cc1,0,+,0,0,0,0
COc1cccc(-c2ccc([C@H]3[C@@H](CO)N4C(=O)CN(C(=O)c5ccncc5)C[C@H]34)cc2)c1,-,-,-,0,0,-
C[C@H]1CN([C@@H](C)CO)C(=O)CCCn2cc(nn2)CO[C@H]1CN(C)Cc1cccc2c1OCCCO2,-,-,-,0,0,-
O=C(C[C@@H]1C[C@@H]2c3cc(NC(=O)c4cccnc4)ccc3O[C@@H]2[C@H](CO)O1)NCc1cccnc1,-,-,-,0,0,-
CN(C)CC#Cc1ccc([C@@H]2[C@@H](CO)N3CCCCN(C(=O)NC4CCCC4)C[C@H]23)cc1,-,-,-,0,0,-
Cc1ccc(-c2nn(CC(=O)NCc3cc(-c4nn(C)c(=O)c5ccccc45)ccc3C)c(=O)c3ccccc23)cc1,-,40,0,-,-,0
SMILES,CAL PDZ FP-1,CAL PDZ FP-2,Rin1-Abl PPI inh,ERAP1 HTS inh,ERp5 inh,PDI turbidity
O=C(C[C@H]1CC[C@@H]2[C@H](COC[C@H](O)CN2C(=O)c2cccnc2)O1)NCc1ccc(Cl)cc1,-,-,-,0,0,-
CC(=O)Nc1ccccc1NC(=O)C/C(C)=N/NC(=O)c1ccc([N+](=O)[O-])c(Cl)c1,0,30,0,-,-,0
COCC(=O)N(C[C@@H]1N[C@@H](CO)[C@H]1c1ccc(-c2ccccc2)cc1)C(C)C,-,-,-,0,0,-
O=C(O)CC(Sc1n[nH]c(=S)s1)C(=O)O (centres undefined),0,0,0,34,0,0
C[C@H]1CN([C@@H](C)CO)C(=O)c2cccc(NS(=O)(=O)c3ccccc3)c2O[C@H]1CN(C)C(=O)Nc1cccc2ccccc12,-,-,-,0,0,-
COc1ccccc1N(C(C)=O)c1nc(C)cc(C)c1C#N,0,31,0,-,-,0
